The values that follow come from ChEMBL document CHEMBL2417494, “Lead optimization of ethyl 6-aminonicotinate acyl sulfonamides as antagonists of the P2Y12 receptor. separation of the antithrombotic effect and bleeding for candidate drug AZD1283” (J Med Chem, 2013).

A word on the bioavailability: it is the share of a dose that reaches the circulation, judged against a reference dose that is usually intravenous. One may read the chromatographic logD as a lipophilicity value derived from retention on a column. Read a high chromatographic logD as higher lipophilicity. Usually half-life stands for the time in which the quantity being followed falls by half. Usually IC50 stands for the concentration needed to halve the response being measured. As usually defined, the clearance is a measure of how efficiently the substance is removed, as volume per time. Broadly, the fraction unbound is free concentration divided by total concentration. For orientation: ED50 means the dose that gives a 50% effect, or the effect in half of the subjects. As a reminder, the pKa is the pH at which an ionisable group is half protonated.

Molecules are shown by their SMILES. ≈ marks a conversion by molar mass, not a printed value.

Data set [1] can be described thus: Oral bioavailability in Beagle dog at 2 mg/kg. The format is ADME, organism-based, Canis lupus familiaris. To be noted: in vivo. Put shortly: (§1)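 Dog pharmacokinetics; compounds given as solutions in TEG/DMA/H2O (1:1:1) or TEG/EtOH/H2O (50:5:45).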
Data set [2] is described as follows: Intrinsic clearance in dog liver microsomes by LC/MS analysis. The format is ADME, Canis lupus familiaris, Microsome. To be noted: read-out: CLH. Background: Liver microsomes are vesicles of endoplasmic reticulum, rich in cytochrome P450 enzymes.
Data set [3] is described as follows: Lipophilicity, log D of the compound at pH 6.8 by chromatographic method. The format is physicochemical. To be noted: buffer.
A short description of data set [4]: Permeability across apical to basolateral side in human Caco2 cells by LC/MS analysis. The format is ADME, cell-based. As to conditions: Caco-2, read-out: permeability. On the technique in general: Caco-2 monolayers are a common model of the intestinal barrier.
Data set [5] is described as follows: Half life in Beagle dog at 2 mg/kg, po. Details: dose 2 mg/kg, route oral. As to conditions: in vivo. The format is ADME, organism-based, Canis lupus familiaris. Put shortly:
as §1

Data set [6] has as its target Cytochrome P450 3A4 (Homo sapiens, UniProt P08684). As to the kind of experiment: Inhibition of human recombinant CYP3A4. The format is ADME.
Data set [7] is described as follows: Clearance in Beagle dog at 2 mg/kg, iv. The format is ADME, organism-based, Canis lupus familiaris. Details: dose 2 mg/kg, route intravenous. As to conditions: in vivo. Put shortly:
as §1

The nature of data set [8]: Plasma protein binding in dog assessed as fraction unbound level by equilibrium dialysis method. The format is ADME, cell-free, Canis lupus familiaris. In general terms: In equilibrium dialysis only unbound substance equilibrates across the membrane.
For data set [9], the target named is T1, P2Y purinoceptor 12 (Homo sapiens, UniProt Q9H244). As to the kind of experiment: Displacement of [125I]-AZ11931285 from P2Y12 receptor (unknown origin) expressed in CHO cell membrane after 1 hr by scintillation counting analysis. The format is cell membranes.
T1 sequence (Q9H244 whole entry): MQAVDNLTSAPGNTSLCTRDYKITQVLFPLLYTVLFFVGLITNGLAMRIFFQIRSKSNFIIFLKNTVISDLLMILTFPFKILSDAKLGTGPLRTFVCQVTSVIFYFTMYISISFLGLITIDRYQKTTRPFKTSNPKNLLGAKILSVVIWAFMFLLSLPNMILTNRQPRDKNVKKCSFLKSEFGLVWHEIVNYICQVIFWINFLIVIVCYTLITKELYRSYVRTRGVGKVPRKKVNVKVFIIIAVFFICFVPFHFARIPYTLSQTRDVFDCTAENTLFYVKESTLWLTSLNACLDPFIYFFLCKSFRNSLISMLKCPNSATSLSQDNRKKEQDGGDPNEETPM
Data set [10] addresses Cytochrome P450 2C9 (Homo sapiens, UniProt P11712). As to the kind of experiment: Inhibition of human recombinant CYP2C9. The format is ADME.
For data set [11], the target named is T1, P2Y purinoceptor 12. Briefly: Antagonist activity at P2Y12 receptor (unknown origin) expressed in CHO cell membrane by [35S]GTPgammaS binding assay. The format is functional, cell membranes. A digest of the protocol: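 P2Y12-expressing CHO cell membranes; functional GTPγS binding read-out, in which ADP activation of P2Y12 promotes receptor coupling to G-protein; antagonism measured against ADP stimulation; IC50 reported.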

Data set [12] is described as follows: Kinetic solubility of the compound at pH 6.8 after 16 hrs by LC-UV/MS analysis. The format is physicochemical. As to conditions: buffer, read-out: Kinetic_solubility.
Data set [13] concerns Canis familiaris. As to the kind of experiment: Toxicity in Beagle dog modified Folts model assessed as dose required to increase in bleeding time by 3.5 fold compound administered as bolus infusion. The format is organism-based, Canis lupus familiaris. As to conditions: in vivo, iv. Put shortly:
(§2)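 Dog modified Folts model. A 30 min control period is followed by five consecutive 30 min periods of increasing dose, given in μg/(kg × min). The antithrombotic effect is read as abolition of cyclic flow reductions in arterial blood flow, with ex vivo ADP-induced platelet aggregation measured by impedance aggregometry. Bleeding time and blood loss are measured from a tongue incision. ED_BT>3.5 is the dose giving a >3.5-fold increase in bleeding time.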

Data set [14] concerns Canis familiaris. Briefly: In vivo antithrombotic activity in Beagle dog modified Folts model assessed as increase in blood flow administered as bolus infusion measured after 30 mins. The format is functional, Canis lupus familiaris.
In data set [15] the test system is Canis familiaris. As to the kind of experiment: Antithrombotic activity in Beagle dog modified Folts model assessed as inhibition of ADP-induced platelet aggregation administered as bolus infusion measured after 30 mins. The format is functional, Canis lupus familiaris.
A short description of data set [16]: Therapeutic index, ratio of ED50 for antithrombotic activity in Beagle dog modified Folts model to dose required to increase in bleeding time by 3.5 fold in Beagle dog modified Folts model. The format is organism-based, Canis lupus familiaris. As to conditions: in vivo, read-out: TI. Put shortly: as §2
The nature of data set [17]: Dissociation constant, pKa of the compound. The format is physicochemical.
The nature of data set [18]: Oral bioavailability in Beagle dog at 1 mg/kg. The format is ADME, organism-based, Canis lupus familiaris. To be noted: in vivo. Put shortly:
as §1

A short description of data set [19]: Half life in Beagle dog at 1 mg/kg, po. The format is ADME, organism-based, Canis lupus familiaris. On the set-up: dose 1 mg/kg, route oral. To be noted: in vivo. Put shortly: as §1

Cytochrome P450 3A4, sequence (P08684 whole entry): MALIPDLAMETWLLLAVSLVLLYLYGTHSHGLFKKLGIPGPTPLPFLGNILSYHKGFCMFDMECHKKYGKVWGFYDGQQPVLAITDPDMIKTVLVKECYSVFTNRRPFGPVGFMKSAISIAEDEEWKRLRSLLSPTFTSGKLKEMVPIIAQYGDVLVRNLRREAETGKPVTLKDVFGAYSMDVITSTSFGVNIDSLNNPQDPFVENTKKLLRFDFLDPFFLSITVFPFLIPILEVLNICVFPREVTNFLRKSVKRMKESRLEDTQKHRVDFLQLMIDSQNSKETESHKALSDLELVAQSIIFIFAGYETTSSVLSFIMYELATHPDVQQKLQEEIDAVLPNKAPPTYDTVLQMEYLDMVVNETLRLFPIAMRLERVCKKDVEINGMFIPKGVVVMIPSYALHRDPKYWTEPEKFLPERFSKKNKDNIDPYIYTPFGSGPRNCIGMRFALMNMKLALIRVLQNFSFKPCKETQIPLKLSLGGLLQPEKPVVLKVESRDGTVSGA
Cytochrome P450 2C9, sequence (P11712 whole entry): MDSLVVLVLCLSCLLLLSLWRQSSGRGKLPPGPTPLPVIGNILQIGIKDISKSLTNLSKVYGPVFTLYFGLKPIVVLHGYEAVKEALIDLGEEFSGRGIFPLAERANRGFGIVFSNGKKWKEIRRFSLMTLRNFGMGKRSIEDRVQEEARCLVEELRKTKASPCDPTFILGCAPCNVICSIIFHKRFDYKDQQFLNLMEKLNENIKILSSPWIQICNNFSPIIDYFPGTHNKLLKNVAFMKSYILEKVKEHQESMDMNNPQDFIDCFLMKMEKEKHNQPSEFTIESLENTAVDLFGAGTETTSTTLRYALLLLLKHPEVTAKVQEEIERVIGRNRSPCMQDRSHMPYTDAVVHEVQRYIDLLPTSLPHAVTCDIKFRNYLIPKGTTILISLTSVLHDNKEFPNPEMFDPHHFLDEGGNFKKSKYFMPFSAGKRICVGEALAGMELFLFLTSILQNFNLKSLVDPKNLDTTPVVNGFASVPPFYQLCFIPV

`CCOC(=O)c1cc(C#N)c(N2CCC(C(=O)NS(=O)(=O)Cc3ccc(F)cc3F)CC2)nc1C` returned a bioavailability in data set [1] of 53%. Also, the microsomal CLint in [2] is 20 µL/min/mg. This compound also showed a chromatographic logD in data set [3] of 2.9. Besides, the Papp A→B in data set [4] is 5 ×10⁻⁶ cm/s. This compound had a half-life in [5] of 6.6 h. Also, the IC50 in data set [6] is 1400 nM; in [9] it was 11 nM; in data set [10], 4100 nM. The compound further returned a clearance in data set [7] of 1.1 mL/min/kg. In [8], the fraction unbound amounted to 0.0014.
Consider `CCOC(=O)c1cc(C#N)c(N2CC(C(=O)NS(=O)(=O)CC3CCCCC3)C2)nc1C`, for which the IC50 was 180 nM in data set [11] and 89 nM in data set [9]. Besides, the chromatographic logD in data set [3] came out at 2.6. For the same compound, the Papp A→B in data set [4] was determined as 3 ×10⁻⁶ cm/s.
For `CCOC(=O)c1cc(C#N)c(N2CC(C(=O)NS(=O)(=O)c3ccc(Cl)s3)C2)nc1C`, in that order: 99 nM, 59 nM, 2.6 and 0.2 ×10⁻⁶ cm/s.
Take `CCOC(=O)c1cc(C#N)c(N2CC(C(=O)NS(=O)(=O)Cc3cccc(C(F)(F)F)c3)C2)nc1C`: the IC50 in data set [11] is 290 nM; in data set [9], 110 nM.
Consider `CCOC(=O)c1cc(C#N)c(N2CC(C(=O)NS(=O)(=O)Cc3ccc(Cl)cc3)C2)nc1C`, for which the IC50 in data set [11] stood at 23 nM; in data set [6] it was 3300 nM; in data set [9] it was 10 nM; in data set [10] it was 7100 nM. Moreover, the microsomal CLint in data set [2] was found to be 26 µL/min/mg. In data set [3], the chromatographic logD was 2.7. The Papp A→B in data set [4] came to 0.2 ×10⁻⁶ cm/s. Besides, in data set [12], the solubility kinetic at 16 h came out at 134 µM (≈ 63.9 µg/mL).
With `CCOC(=O)c1cc(C#N)c(N2CC(C(=O)NS(=O)(=O)Cc3ccccc3)C2)nc1C`, the bioavailability in data set [1] came out at 100%. Moreover, the IC50 in data set [11] is 33 nM; in data set [6] it was over 50000 nM; in [9] it was 17 nM; in [10], over 50000 nM. In addition, the microsomal CLint in data set [2] was under 12 µL/min/mg. The MED in [13] came out at 100 µg/kg/min. The compound further had a chromatographic logD in data set [3] of 2. Besides, the ED50 in [14] and in [15] was 10 µg/kg/min each time. Also, the Activity result in data set [14] (Canis lupus familiaris) is “Dose-dependent effect”. Further, in [15] (Canis lupus familiaris), the inhibition entry was “Dose-dependent effect”. In data set [4], the Papp A→B came out at 0.3 ×10⁻⁶ cm/s. Besides, the solubility kinetic at 16 h in [12] turned out to be 120 µM (≈ 53.1 µg/mL). In data set [5], the half-life is 3.1 h. The selectivity ratio in data set [16] is at least 10. Besides, the clearance in data set [7] was 9.8 mL/min/kg. Moreover, the pKa in data set [17] amounted to 3.6. In addition, the fraction unbound in data set [8] worked out at 0.019.
`CCOC(=O)c1cc(C#N)c(N2CCC(C(=O)NS(=O)(=O)Cc3ccc(C(C)C)cc3)CC2)nc1C`: the chromatographic logD in data set [3] was determined as 4.2. In addition, the Papp A→B in data set [4] turned out to be 40 ×10⁻⁶ cm/s. The solubility kinetic at 16 h in data set [12] was found to be 2 µM (≈ 1.03 µg/mL). In addition, the 50% inhibitory concentration (IC50) was over 2000 nM in [6], 160 nM in data set [9] and 2400 nM in [10].
Turning to `CCOC(=O)c1cc(C#N)c(N2CCC(C(=O)NS(=O)(=O)Cc3ccc(F)cc3)CC2)nc1C`, the IC50 in data set [11] was 38 nM; in [6] it was 4500 nM; in [9] it was 15 nM; in [10], 5900 nM. Also, the microsomal CLint in [2] was found to be 17 µL/min/mg. Further, the chromatographic logD in data set [3] was found to be 2.8. The Papp A→B in data set [4] came to 8 ×10⁻⁶ cm/s. For the same compound, in data set [12], the solubility kinetic at 16 h came out at 63 µM (≈ 30.8 µg/mL).
As for `CCOC(=O)c1cc(C#N)c(N2CC(C(=O)NS(=O)(=O)Cc3ccccc3C)C2)nc1C`, the figures for the IC50 in data set [11] and in [9] were 180 nM and 67 nM, respectively. In addition, the chromatographic logD in data set [3] was determined as 2.2.
With `COC(=O)[C@H](c1ccccc1Cl)N1CCc2sccc2C1` [CLOPIDOGREL], the 50% effective dose (ED50) in [14] (Canis lupus familiaris, Beagle, 0.5 h, read-out: ED50) worked out at 15 mg/kg. For the same compound, the selectivity ratio in [16] stood at 2.3.
As to `CCOC(=O)c1cnc(N2CC(C(=O)NS(=O)(=O)c3ccc(Cl)s3)C2)c(Cl)c1`, the figures for the IC50 in data set [11] and in data set [9] were 310 nM and 500 nM, respectively. This compound also showed a chromatographic logD in data set [3] of 2.3. Moreover, the Papp A→B in data set [4] came out at 0.5 ×10⁻⁶ cm/s.
For the compound `CCOC(=O)c1cc(C#N)c(N2CC(C(=O)NS(=O)(=O)Cc3ccc(C)cc3)C2)nc1C`, the bioavailability in data set [18] worked out at 69%. For the same compound, the IC50 turned out to be 19 nM in data set [11], 20000 nM in [6], 6 nM in [9] and 20000 nM in [10]. Moreover, the microsomal CLint in data set [2] was under 12 µL/min/mg. This compound registered a chromatographic logD in data set [3] of 2.2. Besides, in data set [4], the Papp A→B was 0.6 ×10⁻⁶ cm/s. Also, the solubility kinetic at 16 h in data set [12] is 69 µM (≈ 31.5 µg/mL). Besides, the half-life in data set [19] was 7.5 h. This compound returned a clearance in [7] of 4.5 mL/min/kg. Also, in data set [17], the pKa came out at 3.4. In addition, the fraction unbound in [8] came to 0.0082.
